This is an account of results in the array DNA melting data of Ke et al. (doi:10.1101/2024.01.08.574731).

A short description of data set [1]: melting temperature; fluorescence melt of hairpins on a sequencing array, two-state fit, raised by 9.35 °C to match UV melts. The conditions noted are these: sodium 0.088 M. In a few lines: (§1)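 Library hairpins on a sequenced MiSeq flow cell carried annealed Cy3 and quencher oligos, and their Cy3 fluorescence was imaged in 50 mM Na-HEPES pH 8.0 with 25 mM NaCl, in 2.5 °C steps up to 60 °C. Signals were normalised to Cy3 before quenching and to control constructs. Melting temperature and folding enthalpy were obtained from bootstrapped two-state fits, combined by inverse-variance weighting across four replicates, and the fitted temperatures were then raised by 9.35 °C to match UV melts.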

Data set [2] is described as follows: folding enthalpy; higher = less favourable; fluorescence melt of hairpins on a sequencing array, two-state fit. The conditions noted are these: sodium 0.088 M. Summed up: as §1

Consider GATCGCTACGGCGATC ((((((....)))))), for which the Tm in data set [1] worked out at 67.8 °C. Besides, in data set [2], the folding enthalpy is -40.5 kcal/mol.

As for GCATCCGAAAGGACATGC ((((((....)))..))), in data set [1], the Tm was determined as 43.3 °C. Also, the folding enthalpy in data set [2] was -23.1 kcal/mol.

On to GATCGAACAGTCGATC ((((((....)))))), for which the Tm in data set [1] is 47.7 °C. For the same sequence, the folding enthalpy in data set [2] is -31.4 kcal/mol.

As to GATCCAAAAGTGGATC ((((((....)))))), in data set [1], the Tm was determined as 43.9 °C. Also, the folding enthalpy in data set [2] is -27.5 kcal/mol.

Take GTAGTCGAAAGACTTAC ((((((....))).))): the Tm in data set [1] came to 39.9 °C. The folding enthalpy in data set [2] was -13.2 kcal/mol.

Regarding GCTGCGTCGAAAGACAGC (((..(((....)))))), the Tm in data set [1] was 47.1 °C. The folding enthalpy in data set [2] is -14.5 kcal/mol.

As to GCCCCGCGAAAGCCAGGC (((..((....))..))), in data set [1], the Tm was 44.8 °C. Further, the folding enthalpy in data set [2] is -20.8 kcal/mol.

In the case of GATCCATCATTGGATC ((((((....)))))), the Tm in data set [1] was 51.4 °C. For the same sequence, the folding enthalpy in data set [2] is -35.8 kcal/mol.

Turning to GTCACCGAAAGGTCGGAC ((((((....)))..))), in data set [1], the Tm was 34.3 °C. Besides, in data set [2], the folding enthalpy was -16 kcal/mol.

With GAGCCCGAAAGGGATCTC ((((((....)))..))), in data set [1], the Tm worked out at 69 °C. Further, in data set [2], the folding enthalpy was -24.6 kcal/mol.

Take GTATGTGGAAACATGTAC (((..((....))..))): in data set [1], the Tm worked out at 30.9 °C. The folding enthalpy in data set [2] was -16.4 kcal/mol.

Consider GAAGCGGGAAACTGCTTC (((((.(....).))))), for which, in data set [1], the Tm was determined as 53 °C. In data set [2], the folding enthalpy is -40.4 kcal/mol.

Turning to GATGAGCGAAAGCTTATC (((.(((....))).))), the Tm in data set [1] amounted to 49.1 °C. Also, the folding enthalpy in data set [2] is -28.3 kcal/mol.

In the case of GGCGGCCCGAAAGGGGCC (((..(((....)))))), the Tm in data set [1] was 53.1 °C. The folding enthalpy in data set [2] is -7.67 kcal/mol.

Regarding GTGTCTGGAAACAGATAC ((.((((....)))).)), the Tm in data set [1] stood at 46.1 °C. Besides, the folding enthalpy in data set [2] was -37.9 kcal/mol.

With GGGAGCGAAAGCTCTCCC ((((((....)))..))), the Tm in data set [1] is 52.2 °C. Moreover, the folding enthalpy in data set [2] was -11.8 kcal/mol.

Take GAGCGCGAAAGCGACTC ((((((....))).))): in data set [1], the Tm amounted to 60.3 °C. Also, the folding enthalpy in data set [2] is -16.9 kcal/mol.

GGCCAACGAAAGTTCGCC (((.(((....))).))): the Tm in data set [1] worked out at 47 °C. Further, in data set [2], the folding enthalpy was -40.2 kcal/mol.

With GTCATCCGAAAGGAAGAC (((.(((....))).))), the Tm in data set [1] was 49.3 °C. In data set [2], the folding enthalpy was -29.9 kcal/mol.

Regarding GCCACCGAAAGGTTGGC ((((((....))).))), in data set [1], the Tm came to 60.5 °C. Besides, the folding enthalpy in data set [2] was -33.9 kcal/mol.

GATCCATCCGTGGATC ((((((....)))))): in data set [1], the Tm amounted to 52.9 °C. In addition, in data set [2], the folding enthalpy is -46.6 kcal/mol.

For GTGGTCCGAAAGGACAC (((.(((....)))))), the Tm in data set [1] amounted to 53.2 °C. In addition, the folding enthalpy in data set [2] was -12.8 kcal/mol.

As to GCCACCGAAAGGTACGGC ((((((....)))..))), in data set [1], the Tm worked out at 49 °C. Further, the folding enthalpy in data set [2] was -24.9 kcal/mol.

On to AATCTGAAAAGATT (((((....))))), for which the Tm in data set [1] came to 34.7 °C. The folding enthalpy in data set [2] is -13.1 kcal/mol.

Regarding GATCCATCCATGGATC ((((((....)))))), the Tm in data set [1] was found to be 55.8 °C. Moreover, in data set [2], the folding enthalpy was -43.4 kcal/mol.

Turning to GATCAAGCTGTTGATC ((((((....)))))), in data set [1], the Tm came out at 42.7 °C. Besides, the folding enthalpy in data set [2] is -31.2 kcal/mol.

Regarding GCAGCACGAAAGTGTTGC (((.(((....))).))), the Tm in data set [1] was 60.6 °C. The folding enthalpy in data set [2] is -37.2 kcal/mol.

Regarding CGTGTACGGAAACGTACG (((..(((....)))))), the Tm in data set [1] worked out at 46 °C. Moreover, the folding enthalpy in data set [2] is -8.98 kcal/mol.

Take CGCCACGGAAACGTGCG (((.(((....)))))): in data set [1], the Tm is 54.4 °C. For the same sequence, the folding enthalpy in data set [2] was -24.7 kcal/mol.

GGGTAAGGAAACTTGCCC (((.(((....))).))): the Tm in data set [1] turned out to be 50.5 °C. Besides, the folding enthalpy in data set [2] was -36.6 kcal/mol.

GCTCGCCGAAAGGCTAGC (((.(((....))).))): the Tm in data set [1] was found to be 54.6 °C. In addition, in data set [2], the folding enthalpy was -27.9 kcal/mol.

GAGAAACGAAAGTTACTC (((.(((....))).))): in data set [1], the Tm came to 41.7 °C. In addition, the folding enthalpy in data set [2] is -28.9 kcal/mol.

As to GGGGTCGGAAACGGCCTC (.((.((....)).)).), in data set [1], the Tm is 51.5 °C. Moreover, the folding enthalpy in data set [2] was -26.4 kcal/mol.

Take GCATCTGGAAACAAATGC ((((.((....)).)))): the Tm in data set [1] came to 32.6 °C. In addition, the folding enthalpy in data set [2] is -21.8 kcal/mol.

As to GTAGCACGAAAGTGTAC (((.(((....)))))), in data set [1], the Tm turned out to be 40.4 °C. Further, the folding enthalpy in data set [2] is -14.2 kcal/mol.

Regarding GATCTAGGCCTAGATC ((((((....)))))), in data set [1], the Tm was 52.4 °C. Besides, the folding enthalpy in data set [2] was -56 kcal/mol.

With GGGCTCGGAAACGAACCC (((.(((....))).))), the Tm in data set [1] worked out at 51 °C. Further, in data set [2], the folding enthalpy is -46.9 kcal/mol.

For GGTTGAGGAAACTTGACC (((..((....))..))), the Tm in data set [1] worked out at 32.1 °C. The folding enthalpy in data set [2] was -14.6 kcal/mol.

Regarding GCGAGGGATCGC ((((....)))), the Tm in data set [1] turned out to be 52.1 °C. The folding enthalpy in data set [2] is -16.6 kcal/mol.

With GCACACGAAAGTGCGTGC ((((((....)))..))), the Tm in data set [1] came out at 52.1 °C. Moreover, in data set [2], the folding enthalpy is -17 kcal/mol.

In the case of GTCGCAGAAATGCGAC ((((((....)))))), the Tm in data set [1] came out at 69.1 °C. The folding enthalpy in data set [2] was -38.1 kcal/mol.

As to GGTACCGAAAGGTGTACC ((((((....)))..))), the Tm in data set [1] amounted to 46.6 °C. For the same sequence, the folding enthalpy in data set [2] is -22.5 kcal/mol.

Turning to GACTGGGGAAACCCAGTC (((((((....))))))), the Tm in data set [1] is 66.6 °C. Moreover, the folding enthalpy in data set [2] was -40.3 kcal/mol.

With GACCTTGAAAAAGGTC ((((((....)))))), in data set [1], the Tm is 56.8 °C. The folding enthalpy in data set [2] was -33.4 kcal/mol.

As for GATCTGACATCAGATC ((((((....)))))), in data set [1], the Tm was found to be 48.3 °C. Further, in data set [2], the folding enthalpy was -33.5 kcal/mol.

Turning to GGATTGGGAAACCAATTC (.(((((....))))).), the Tm in data set [1] was determined as 44.2 °C. Also, in data set [2], the folding enthalpy is -28 kcal/mol.

For CGGGAACGGAAACGTCCG (((..(((....)))))), the Tm in data set [1] amounted to 43.1 °C. Moreover, the folding enthalpy in data set [2] is -22.2 kcal/mol.

On to GTCCACCGAAAGGTAGAC (((.(((....))).))), for which the Tm in data set [1] came to 47.4 °C. In addition, in data set [2], the folding enthalpy was -26.4 kcal/mol.

In the case of GCTAACGAAAGTTTAGC ((((((....))).))), the Tm in data set [1] worked out at 46.9 °C. Besides, in data set [2], the folding enthalpy was -24.2 kcal/mol.

For GGATAGCGAAAGCTCTCC (((.(((....))).))), the Tm in data set [1] turned out to be 45.4 °C. In data set [2], the folding enthalpy is -30.9 kcal/mol.

As to GTTGCCGGAAACGGTAGC (.(.(((....))).).), in data set [1], the Tm came out at 39.7 °C. Also, the folding enthalpy in data set [2] was -17.2 kcal/mol.

In the case of GGACAAGAAATTGTCC ((((((....)))))), in data set [1], the Tm is 55.3 °C. The folding enthalpy in data set [2] was -37.4 kcal/mol.

For the sequence GCTGTCGGAAACAACAGC (((((.(....).))))), the Tm in data set [1] worked out at 46 °C. Further, the folding enthalpy in data set [2] is -26.9 kcal/mol.

With TTTCGGAAACGAAA (((((....))))), in data set [1], the Tm came to 40.6 °C. The folding enthalpy in data set [2] is -18.3 kcal/mol.

For GGAGTACGAAAGTAGTCC (((.(((....))).))), the Tm in data set [1] was 55.2 °C. Moreover, the folding enthalpy in data set [2] was -40.4 kcal/mol.
